Laboratory results taken from ChEMBL document CHEMBL3352312, “Synthesis of linear and cyclic guazatine derivatives endowed with antibacterial activity” (Bioorg Med Chem Lett, 2014).

Columns and labels:
Pseudomonas aeruginosa = experiment: Antibacterial activity against Pseudomonas aeruginosa ATCC 27853 after 16 to 18 hrs by microbroth dilution method; type: functional
How it was run: (§1)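 Broth microdilution in Mueller–Hinton broth following CLSI recommendations. Strains came from ATCC or CCUG collections or the authors' clinical isolates. Compounds were dissolved in DMSO as a 100 mg/ml stock and then diluted in culture medium. Inoculum was 5 × 10⁴ CFU/well. MIC was read after 16–18 h incubation at 35–37 °C.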

Aeromonas hydrophila = experiment: Antibacterial activity against Aeromonas hydrophila ATCC 7966 after 16 to 18 hrs by microbroth dilution method; type: functional; how it was run: as §1
Bacillus subtilis = experiment: Antibacterial activity against Bacillus subtilis ATCC 6633 after 16 to 18 hrs by microbroth dilution method; type: functional; how it was run: as §1
Enterococcus faecalis = experiment: Antibacterial activity against Enterococcus faecalis ATCC 19433 after 16 to 18 hrs by microbroth dilution method; type: functional; how it was run: as §1
[1] = system: Staphylococcus epidermidis; experiment: Antibacterial activity against Staphylococcus epidermidis ATCC 14990 after 16 to 18 hrs by microbroth dilution method; type: functional; how it was run: as §1
Escherichia coli = experiment: Antibacterial activity against Escherichia coli CCUGT after 16 to 18 hrs by microbroth dilution method; type: functional; how it was run: as §1
Klebsiella pneumoniae = experiment: Antibacterial activity against Klebsiella pneumoniae ATCC 13833 after 16 to 18 hrs by microbroth dilution method; type: functional; how it was run: as §1
Streptococcus pyogenes = experiment: Antibacterial activity against Streptococcus pyogenes ATCC 12344 after 16 to 18 hrs by microbroth dilution method; type: functional; how it was run: as §1
Acinetobacter baumannii = experiment: Antibacterial activity against Acinetobacter baumannii ATCC 17978 after 16 to 18 hrs by microbroth dilution method; type: functional; how it was run: as §1
[2] = system: Elizabethkingia meningoseptica; experiment: Antibacterial activity against Elizabethkingia meningoseptica CCUG 4310 after 16 to 18 hrs by microbroth dilution method; type: functional; how it was run: as §1
[3] = Apparent permeability of the compound assessed as membrane retention at pH 7.4 after 5 hrs by PAMPA; type: physicochemical; settings: pH 7.4, 5 h
How it was run: (§2)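 Parallel artificial membrane permeability assay run at physiological pH 7.4 and at alkaline pH 10.0, the duodenal-like condition, as a gastrointestinal permeability model. Apparent permeability (P_app) is reported in nm/s, together with the percentage of compound retained in the membrane.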

[4] = Apparent permeability of the compound at pH 10.0 after 5 hrs by PAMPA; type: physicochemical; how it was run: as §2
[5] = Apparent permeability of the compound at pH 7.4 after 5 hrs by PAMPA; type: physicochemical; how it was run: as §2
[6] = Apparent permeability of the compound assessed as membrane retention at pH 10.0 after 5 hrs by PAMPA; type: physicochemical; settings: pH 10, 5 h; how it was run: as §2

Papp [3] | Papp at 5 h [4] | Papp at 5 h [5] | Papp [6] | Compound | MIC (Pseudomonas aeruginosa) | MIC (Aeromonas hydrophila) | MIC (Bacillus subtilis) | MIC (Enterococcus faecalis) | MIC [1] | MIC (Escherichia coli) | MIC (Klebsiella pneumoniae) | MIC (Streptococcus pyogenes) | MIC (Acinetobacter baumannii) | MIC [2]
– | – | – | – | C/C=C/CNC(=N)NCCCCCCN1CCCCCCCCNC(=N)NC1=O.O=C(O)C(F)(F)F.O=C(O)C(F)(F)F | > 256 µg/mL | > 256 µg/mL | 16 µg/mL | 32 µg/mL | 16 µg/mL | 256 µg/mL | > 256 µg/mL | 32 µg/mL | 256 µg/mL | 256 µg/mL
– | – | – | – | C=C(C)CNC(=N)NCCCCCCN1CCCCCCCCNC(=N)NC1=O.O=C(O)C(F)(F)F.O=C(O)C(F)(F)F | > 256 µg/mL | > 256 µg/mL | 16 µg/mL | 64 µg/mL | 16 µg/mL | 256 µg/mL | > 256 µg/mL | 8 µg/mL | 256 µg/mL | > 256 µg/mL
– | – | – | – | CCNC(=N)NCCCCCCN1CCCCCCCCNC(=N)NC1=O.O=C(O)C(F)(F)F.O=C(O)C(F)(F)F | > 256 µg/mL | > 256 µg/mL | 64 µg/mL | 128 µg/mL | 32 µg/mL | > 256 µg/mL | > 256 µg/mL | 16 µg/mL | > 256 µg/mL | > 256 µg/mL
– | – | – | – | C#CCNC(=N)NCCCCCCN1CCCCCCCCNC(=N)NC1=O.O=C(O)C(F)(F)F.O=C(O)C(F)(F)F | > 256 µg/mL | > 256 µg/mL | 64 µg/mL | 128 µg/mL | 32 µg/mL | > 256 µg/mL | > 256 µg/mL | 16 µg/mL | > 256 µg/mL | > 256 µg/mL
– | – | – | – | CC(C)=CCNC(=N)NCCCCCCN1CCCCCCCCNC(=N)NC1=O.O=C(O)C(F)(F)F.O=C(O)C(F)(F)F | > 256 µg/mL | > 256 µg/mL | 64 µg/mL | 16 µg/mL | 16 µg/mL | 256 µg/mL | > 256 µg/mL | 8 µg/mL | 256 µg/mL | > 256 µg/mL
– | – | – | – | CN(CCCCCCCCNCCCCCCCCNC(=N)N)C(=N)NCC1CC1.O=C(O)C(F)(F)F.O=C(O)C(F)(F)F.O=C(O)C(F)(F)F | 8 µg/mL | > 256 µg/mL | 256 µg/mL | 4 µg/mL | 8 µg/mL | > 256 µg/mL | 8 µg/mL | 8 µg/mL | 256 µg/mL | 32 µg/mL
– | – | – | – | C#CCNC(=N)N(C)CCCCCCCCNCCCCCCCCNC(=N)N.O=C(O)C(F)(F)F.O=C(O)C(F)(F)F.O=C(O)C(F)(F)F | 32 µg/mL | > 256 µg/mL | 256 µg/mL | 8 µg/mL | 16 µg/mL | > 256 µg/mL | 16 µg/mL | 16 µg/mL | 256 µg/mL | 64 µg/mL
– | – | – | – | CN(CCCCCCCCNCCCCCCCCNC(=N)N)C(=N)NCc1ccccc1.O=C(O)C(F)(F)F.O=C(O)C(F)(F)F.O=C(O)C(F)(F)F | 32 µg/mL | 256 µg/mL | > 256 µg/mL | 16 µg/mL | 32 µg/mL | > 256 µg/mL | 32 µg/mL | 16 µg/mL | 128 µg/mL | 64 µg/mL
0% | 0.057 ×10⁻⁶ cm/s | 0.03 ×10⁻⁶ cm/s | 0% | O=C(N[C@H](CO)[C@H](O)c1ccc([N+](=O)[O-])cc1)C(Cl)Cl [CHLORAMPHENICOL] | – | – | – | – | – | – | – | – | – | –
0% | 0.012 ×10⁻⁶ cm/s | 0.006 ×10⁻⁶ cm/s | 0% | CO[C@H]1/C=C/O[C@@]2(C)Oc3c(C)c(O)c4c(O)c(c5c(nc6cc(C)ccn65)c4c3C2=O)NC(=O)/C(C)=C\C=C\[C@H](C)[C@H](O)[C@@H](C)[C@@H](O)[C@@H](C)[C@H](OC(C)=O)[C@@H]1C [RIFAXIMIN] | – | – | – | – | – | – | – | – | – | –
